Laboratory results published in ChEMBL document CHEMBL1142894, “Preparation of 5-aryl-3-alkylthio-l,2,4-triazoles and corresponding sulfones with antiinflammatory-analgesic activity” (Bioorg Med Chem, 2007).
Calls of active or inactive are those of the source. The rule behind the calls is not given here.

Columns and labels:
Mus musculus [1] = experiment: Antiinflammatory activity against carrageenan-induced paw edema in Swiss albino mouse assessed as swelling thickness at 100 mg/kg, po after 90 mins; format: functional
Outline: (§1)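 Oral dosing in 0.5% CMC; vehicle to controls. Then carrageenan (0.5 mg/25 ll, freshly suspended in 154 mM saline) injected into the right hind paw subplantar tissue; saline into the left paw. Right-left footpad thickness difference measured by dial gauge calliper every 90 min over 6 h. Inhibition % is relative to vehicle control. n = 6; mean ± SEM.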

Mus musculus [2] = experiment: Inhibition of carrageenan-induced paw edema in Swiss albino mouse at 100 mg/kg, po after 360 mins relative to control; format: functional; conditions: 6 h; outline: as §1
Mus musculus [3] = experiment: Inhibition of carrageenan-induced paw edema in Swiss albino mouse at 100 mg/kg, po after 90 mins relative to control; format: functional; conditions: 1.5 h; outline: as §1
Mus musculus [4] = experiment: Antiinflammatory activity against carrageenan-induced paw edema in Swiss albino mouse assessed as swelling thickness at 200 mg/kg, po after 270 mins; format: functional; outline: as §1
Mus musculus [5] = experiment: Inhibition of carrageenan-induced paw edema in Swiss albino mouse at 25 mg/kg, po after 90 mins relative to control; format: functional; conditions: 1.5 h; outline: as §1
Mus musculus [6] = experiment: Inhibition of carrageenan-induced paw edema in Swiss albino mouse at 50 mg/kg, po after 180 mins relative to control; format: functional; conditions: 3 h; outline: as §1
Mus musculus [7] = experiment: Acute toxicity in Swiss albino mouse assessed as lethal effect at 50 mg/kg/day, po after 72 hrs; format: organism-based; design: route oral; conditions: in vivo
Outline: (§2)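 Oral single dose suspended in 0.5% carboxymethylcellulose, given after a 24 h fast; food and water returned 1 h after dosing. Vehicle-only controls. Mice observed at 1 h, then once daily for 72 h, for toxic signs and mortality.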

Mus musculus [8] = experiment: Inhibition of carrageenan-induced paw edema in Swiss albino mouse at 25 mg/kg, po after 180 mins relative to control; format: functional; conditions: 3 h; outline: as §1
Mus musculus [9] = experiment: Acute toxicity in Swiss albino mouse assessed as lethal effect at 100 mg/kg/day, po after 72 hrs; format: organism-based; design: route oral; conditions: in vivo; outline: as §2
Mus musculus [10] = experiment: Acute toxicity in Swiss albino mouse assessed as lethal effect at 200 mg/kg/day, po after 72 hrs; format: organism-based; design: route oral; conditions: in vivo; outline: as §2
Mus musculus [11] = experiment: Antiinflammatory activity against carrageenan-induced paw edema in Swiss albino mouse assessed as swelling thickness at 100 mg/kg, po after 360 mins; format: functional; outline: as §1
Mus musculus [12] = experiment: Antiinflammatory activity against carrageenan-induced paw edema in Swiss albino mouse assessed as swelling thickness at 50 mg/kg, po after 360 mins; format: functional; outline: as §1
Mus musculus [13] = experiment: Antiinflammatory activity against carrageenan-induced paw edema in Swiss albino mouse assessed as swelling thickness at 25 mg/kg, po after 360 mins; format: functional; outline: as §1
Mus musculus [14] = experiment: Acute toxicity in Swiss albino mouse assessed as lethal effect at 25 mg/kg/day, po after 72 hrs; format: organism-based; design: route oral; conditions: in vivo; outline: as §2
Mus musculus [15] = experiment: Inhibition of carrageenan-induced paw edema in Swiss albino mouse at 100 mg/kg, po after 270 mins relative to control; format: functional; conditions: 4.5 h; outline: as §1
Mus musculus [16] = experiment: Analgesic activity against p-benzoquinone-induced abdominal constriction in Swiss albino mouse assessed as number of writhings at 100 mg/kg, po; format: functional, Abdomen
Outline: (§3)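 Test samples given orally in 0.5% CMC; vehicle to controls. 60 min later, 2.5% (v/v) p-benzoquinone in distilled water, 0.1 ml/10 g, given i.p. Mice housed singly; writhes counted for 15 min starting 5 min after injection. Activity is % change from vehicle controls. n = 6; mean ± SEM.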

Mus musculus [17] = experiment: Inhibition of carrageenan-induced paw edema in Swiss albino mouse at 25 mg/kg, po after 360 mins relative to control; format: functional; conditions: 6 h; outline: as §1
Mus musculus [18] = experiment: Inhibition of carrageenan-induced paw edema in Swiss albino mouse at 25 mg/kg, po after 270 mins relative to control; format: functional; conditions: 4.5 h; outline: as §1
Mus musculus [19] = experiment: Analgesic activity against p-benzoquinone-induced abdominal constriction in Swiss albino mouse assessed as number of writhings at 50 mg/kg, po; format: functional, Abdomen; outline: as §3
Mus musculus [20] = experiment: Analgesic activity against p-benzoquinone-induced abdominal constriction in Swiss albino mouse assessed as number of writhings at 25 mg/kg, po; format: functional, Abdomen; outline: as §3
Mus musculus [21] = experiment: Gastric-ulcerogenic effect in Swiss albino mouse assessed as lesions at 50 mg/kg, po; format: functional, organism-based; design: dose 50 mg/kg
Outline: (§4)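 Mice killed under deep ether anesthesia 3 h after the writhing test; the oral dose in 0.5% CMC was the one used in that test. Stomachs removed, opened along the great curvature and examined under a dissecting microscope for lesions or bleeding. Reported as ratio of ulceration; n = 6.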

Mus musculus [22] = experiment: Inhibition of carrageenan-induced paw edema in Swiss albino mouse at 50 mg/kg, po after 270 mins relative to control; format: functional; conditions: 4.5 h
Outline: (§5)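 Mice, n = 6 per group. Test agent given orally as a suspension in 0.5% sodium CMC in distilled water; controls received vehicle only. Afterwards, 0.5 mg/25 ll carrageenan in saline (154 mM NaCl) injected subplantar into the right hind paw, saline into the left. Right-minus-left footpad thickness measured by dial gauge caliper every 90 min for 6 h. Inhibition is relative to vehicle-control group means.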

Mus musculus [23] = experiment: Inhibition of p-benzoquinone-induced writhing in Swiss albino mouse at 200 mg/kg, po relative to control; format: functional
Outline: (§6)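 Mice, n = 6 per group, dosed orally with a suspension in 0.5% sodium CMC. 60 min later, 0.1 ml/10 g of 2.5% […] p-benzoquinone in distilled water given ip. Abdominal writhes counted per animal for 15 min, starting 5 min after injection. Expressed as % change in mean writhing count versus vehicle controls.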

Mus musculus [24] = experiment: Analgesic activity against p-benzoquinone-induced abdominal constriction in Swiss albino mouse assessed as number of writhings at 200 mg/kg, po; format: functional, Abdomen; outline: as §3
Mus musculus [25] = experiment: Inhibition of carrageenan-induced paw edema in Swiss albino mouse at 50 mg/kg, po after 90 mins relative to control; format: functional; conditions: 1.5 h; outline: as §5
Mus musculus [26] = experiment: Antiinflammatory activity against carrageenan-induced paw edema in Swiss albino mouse assessed as swelling thickness at 25 mg/kg, po after 270 mins; format: functional; outline: as §1
Mus musculus [27] = experiment: Inhibition of p-benzoquinone-induced writhing in Swiss albino mouse at 100 mg/kg, po relative to control; format: functional; outline: as §6
Mus musculus [28] = experiment: Inhibition of p-benzoquinone-induced writhing in Swiss albino mouse at 50 mg/kg, po relative to control; format: functional; outline: as §6
Mus musculus [29] = experiment: Gastric-ulcerogenic effect in Swiss albino mouse assessed as lesions at 100 mg/kg, po; format: functional, organism-based; design: dose 100 mg/kg; outline: as §4
Mus musculus [30] = experiment: Antiinflammatory activity against carrageenan-induced paw edema in Swiss albino mouse assessed as swelling thickness at 25 mg/kg, po after 180 mins; format: functional; outline: as §1
Mus musculus [31] = experiment: Antiinflammatory activity against carrageenan-induced paw edema in Swiss albino mouse assessed as swelling thickness at 50 mg/kg, po after 180 mins; format: functional; outline: as §1
Mus musculus [32] = experiment: Gastric-ulcerogenic effect in Swiss albino mouse assessed as lesions at 25 mg/kg, po; format: functional, organism-based; design: dose 25 mg/kg; outline: as §4
Mus musculus [33] = experiment: Inhibition of p-benzoquinone-induced writhing in Swiss albino mouse at 25 mg/kg, po relative to control; format: functional; outline: as §6
Mus musculus [34] = experiment: Antiinflammatory activity against carrageenan-induced paw edema in Swiss albino mouse assessed as swelling thickness at 50 mg/kg, po after 270 mins; format: functional; outline: as §1
Mus musculus [35] = experiment: Inhibition of carrageenan-induced paw edema in Swiss albino mouse at 100 mg/kg, po after 180 mins relative to control; format: functional; conditions: 3 h; outline: as §1
Mus musculus [36] = experiment: Antiinflammatory activity against carrageenan-induced paw edema in Swiss albino mouse assessed as swelling thickness at 100 mg/kg, po after 270 mins; format: functional; outline: as §1
Mus musculus [37] = experiment: Antiinflammatory activity against carrageenan-induced paw edema in Swiss albino mouse assessed as swelling thickness at 200 mg/kg, po after 180 mins; format: functional; outline: as §1
Mus musculus [38] = experiment: Antiinflammatory activity against carrageenan-induced paw edema in Swiss albino mouse assessed as swelling thickness at 50 mg/kg, po after 90 mins; format: functional; outline: as §1
Mus musculus [39] = experiment: Antiinflammatory activity against carrageenan-induced paw edema in Swiss albino mouse assessed as swelling thickness at 200 mg/kg, po after 360 mins; format: functional; outline: as §1
Mus musculus [40] = experiment: Inhibition of carrageenan-induced paw edema in Swiss albino mouse at 50 mg/kg, po after 360 mins relative to control; format: functional; conditions: 6 h; outline: as §5
Mus musculus [41] = experiment: Antiinflammatory activity against carrageenan-induced paw edema in Swiss albino mouse assessed as swelling thickness at 25 mg/kg, po after 90 mins; format: functional; outline: as §1
Mus musculus [42] = experiment: Antiinflammatory activity against carrageenan-induced paw edema in Swiss albino mouse assessed as swelling thickness at 100 mg/kg, po after 180 mins; format: functional; outline: as §1
Mus musculus [43] = experiment: Antiinflammatory activity against carrageenan-induced paw edema in Swiss albino mouse assessed as swelling thickness at 200 mg/kg, po after 90 mins; format: functional; outline: as §1

In the case of CCSc1nc(-c2ccccc2Cl)n[nH]1, the Activity (Mus musculus [1]) is reported as 33.2 10^-2mm, the inhibition in vivo at 100 mg/kg (Mus musculus [2]) is reported as 30.9% and the inhibition in vivo at 100 mg/kg (Mus musculus [3]) is reported as 25.9%. The Activity (Mus musculus [4]) was 67.9 10^-2mm, the inhibition in vivo at 25 mg/kg (Mus musculus [5]) was 7.3% and the inhibition in vivo at 50 mg/kg (Mus musculus [6]) was 27.9%. The Activity (Mus musculus [7]) was “Non-toxic”, the inhibition in vivo at 25 mg/kg (Mus musculus [8]) was 7.7% and the Activity (Mus musculus [9]) was “Non-toxic”. For the same compound, the Activity (Mus musculus [10]) was “Non-toxic”, the Activity (Mus musculus [11]) was 47.5 10^-2mm and the Activity (Mus musculus [12]) was 50.7 10^-2mm. For the same compound, the Activity (Mus musculus [13]) was 68.9 10^-2mm, the Activity (Mus musculus [14]) was “Non-toxic” and the inhibition in vivo at 100 mg/kg (Mus musculus [15]) was 28.2%. The Activity (Mus musculus [16]) was 35.2, the inhibition in vivo at 25 mg/kg (Mus musculus [17]) was 4.3% and the inhibition in vivo at 25 mg/kg (Mus musculus [18]) was 6.6%. The Activity (Mus musculus [19]) was 37.8, the Activity (Mus musculus [20]) was 48.5 and the Activity (Mus musculus [21]) was “Active”. The inhibition in vivo at 50 mg/kg (Mus musculus [22]) was 27.8%, the inhibition in vivo at 200 mg/kg (Mus musculus [23]) was 19.6% and the Activity (Mus musculus [24]) was 41.3. For the same compound, the inhibition in vivo at 50 mg/kg (Mus musculus [25]) was 15%, the Activity (Mus musculus [26]) was 60.5 10^-2mm and the inhibition in vivo at 100 mg/kg (Mus musculus [27]) was 25.6%. The inhibition in vivo at 50 mg/kg (Mus musculus [28]) was 26.4%, the Activity (Mus musculus [29]) was “Active” and the Activity (Mus musculus [30]) was 54.8 10^-2mm. For the same compound, the Activity (Mus musculus [31]) was 42.8 10^-2mm, the Activity (Mus musculus [32]) was “Active” and the inhibition in vivo at 25 mg/kg (Mus musculus [33]) was 5.6%. For the same compound, the Activity (Mus musculus [34]) was 46.8 10^-2mm, the inhibition in vivo at 100 mg/kg (Mus musculus [35]) was 26.6% and the Activity (Mus musculus [36]) was 42.2 10^-2mm. The Activity (Mus musculus [37]) was 61.2 10^-2mm, the Activity (Mus musculus [38]) was 45.2 10^-2mm and the Activity (Mus musculus [39]) was 75.9 10^-2mm. The inhibition in vivo at 50 mg/kg (Mus musculus [40]) was 29.6%, the Activity (Mus musculus [41]) was 49.3 10^-2mm and the Activity (Mus musculus [42]) was 37.8 10^-2mm. The Activity (Mus musculus [43]) was 55.8 10^-2mm.
